Published values pooled from the literature.
Target: Tyrosine-protein kinase Fyn (FYN, Homo sapiens, UniProt P06241)

N#CCCc1ccc2c(c1)-c1[nH]c3ccc([N+](=O)[O-])cc3c1CC(=O)N2  remaining signal (cell-free assay; 0.5 µM): 52.2%
CNC(=O)Nc1ccc2c(c1)[C@@]1(CC2)OC(=O)N(CC(=O)N(Cc2ccc(F)cc2)[C@@H](C)C(F)(F)F)C1=O  remaining binding (cell-free assay, competition with immobilised ligand; 1 µM): 79%
C=CC(=O)Nc1cc(Nc2nccc(Nc3cc(Cl)c(F)cc3C(C)(C)O)n2)c(OC)cc1N1CC[C@@H](N(C)C)C1  inhibition (enzyme activity, inhibitor; 1 µM): 23%
COc1cc(OC)c(C=C2C(O)=Nc3ccccc32)c(OC)c1  remaining signal (cell-free assay, inhibitor; 0.5 µM): 100%
CNC(=O)c1cc(Oc2ccc(NC(=O)Nc3ccc(Cl)c(C(F)(F)F)c3)cc2)ccn1  inhibition (enzyme activity, inhibitor; 0.3 µM): -22%
CCOC(=O)c1cc2cc(-c3cc(C(=O)NCc4ccc(C(=O)O)cc4)nn3C)ccc2[nH]1  remaining binding (cell-free assay, competition with immobilised ligand; 0.1 µM): 100%
COc1cc(Cl)c(C(=O)N[C@@H](CN[C@H]2CC[C@@H](N)CC2)Cc2ccc(C#N)cc2)cc1-c1ccc(CN[C@H](C)c2ccc(C)cc2)o1  remaining activity (enzyme activity, inhibitor; 1 µM): 104%
CNC(=O)c1cc2c(Oc3ccc(NC(=O)C4(C(=O)Nc5ccc(F)cc5)CC4)cc3)ccnc2cc1OC  inhibition (enzyme activity, inhibitor, radiometric; 1 µM): 72%
CN([C@@H]1CCc2c(CC(=O)O)c3cc(S(C)(=O)=O)ccc3n2C1)S(=O)(=O)c1ccc(F)cc1  remaining binding (cell-free assay, competition with immobilised ligand; 1 µM): 99%
Cc1sc(C(=O)NC2COC2)cc1-n1cc(NC(=O)Nc2c(F)cccc2Cl)cn1  remaining activity (enzyme activity, inhibitor; 10 µM): 99.8%
c1nc2c(Nc3ccc4c(c3)OCCO4)nc(Nc3ccc4c(c3)OCCO4)nc2[nH]1  activity vs control (enzyme activity, inhibitor; 10 µM): 8.7%
CCc1ccccc1C(=O)Nc1n[nH]c2c(C)c(F)c(C3C(C#N)=C(C)N(C)C(C)=C3C#N)cc12  remaining binding (cell-free assay, competition with immobilised ligand; 1 µM): 100%
CCCCNc1ncc2c(-c3ccc(F)cc3)nn(C[C@H]3CC[C@H](N)CC3)c2n1  inhibition (target engagement in cells, inhibitor, chemoproteomics; 20 mM): > 96%
CCCOc1ccc(OC)c(F)c1C(=O)c1ccc(C(=O)N[C@@H]2CNC[C@H]2NC(=O)c2ccc3[nH]ncc3c2)cc1  remaining activity (enzyme activity, inhibitor; 10 µM): 69%
CCN(CC)CCNC(=O)c1c(C)[nH]c(/C=C2\C(=O)Nc3ccc(F)cc32)c1C  inhibition (enzyme activity, inhibitor; 10 µM): 89%
Cc1cc(-n2nc(Cc3cc(F)cc(C(F)(F)F)c3)nc2C)ccc1C(N)=O  remaining binding (cell-free assay, competition with immobilised ligand; 1 µM): 100%
O=C1c2ccccc2-c2n[nH]c3cccc1c23  activity vs control (enzyme activity, inhibitor; 0.5 µM): 93.2%
CC(C)c1ccc(NC(=O)c2cccs2)c(-c2nc3ccccc3[nH]c2=O)c1  activity vs control (enzyme activity, inhibitor; 1 µM): 103%
CC(C)(C)c1nc2c(s1)c1nc(N)ncc1c1ccc(NS(=O)(=O)c3c(F)cccc3F)c(F)c12  remaining activity (enzyme activity, inhibitor, radiometric; 1 µM): 97%
O=c1nc(-c2ccccn2)sc2ccccc12  remaining binding (binding, competition with immobilised ligand; 1 µM): 100%
COc1cc(Nc2c(C#N)cnc3cc(OCCCN4CCN(C)CC4)c(OC)cc23)c(Cl)cc1Cl  remaining signal (cell-free assay; 0.5 µM): 29.4%
COc1cccc2c(NCc3ccccc3)nc(-n3c(N)nc4ccccc43)nc12  inhibition (target engagement in cells, inhibitor, chemoproteomics; 20 mM): -15.9%
COc1cccc(CNC(=O)c2nc3scc(COCc4ccc(C(=O)O)cc4)c3c(=O)[nH]2)c1  remaining binding (cell-free assay, competition with immobilised ligand; 1 µM): 81.1%
CNc1cccc2cc(C(=O)Nc3ccc(C(=O)O)cc3)c(=O)[nH]c12  inhibition (enzyme activity, inhibitor; 10 µM): 6.9%
CC(=O)Nc1c(C(C)=O)c(=O)n(C)c2nc(-c3ccc(Cl)cc3Cl)c(-c3ccc(Cl)cc3)cc12  remaining binding (cell-free assay, competition with immobilised ligand; 1 µM): 100%
CNCc1ccc(-c2cc(-c3nc(-c4ccc(S(=O)(=O)C(C)C)cc4)cnc3N)on2)cc1  inhibition (enzyme activity, inhibitor; 0.4 µM): 9%
O=c1c2ccccc2[nH]c(=S)n1CCN1CCC(=C(c2ccc(F)cc2)c2ccc(F)cc2)CC1  remaining activity (enzyme activity, inhibitor; 0.5 µM): 102%
COc1cc2ncnc(Nc3ccc(Oc4ccccc4)c(C)c3C)c2cc1OC  inhibition (enzyme activity, inhibitor; 1 µM): 42%
Cc1cc(NC(=O)c2cccc3cc(-c4cccc5[nH]nc(N)c45)ccc23)ccc1F  activity vs control (enzyme activity, inhibitor; 0.1 µM): 88%
O=c1cc(-c2cccc3c2Sc2ccccc2S3)oc(N2CCOCC2)c1  remaining activity (enzyme activity, inhibitor; 0.5 µM): 88.6%
Cn1cnc(Br)c1C1=CN(c2ncnc3[nH]cnc23)CCS1  inhibition (enzyme activity, inhibitor, radiometric; 50 nM): 21.6%
